Measurements pooled from the literature.
Each line is one published result; the experiments were not run side by side.
Target: Cyclin-dependent kinase-like 3 (CDKL3, Homo sapiens, UniProt Q8IVW4)

COc1ccnn2ncc(-c3ccnc(N(C)C)n3)c12
remaining binding (binding; 1 µM): 94%

O=C(NCCCN1CCOCC1)c1ccc(Nc2ncc(Cl)c(-c3ccc(Cl)s3)n2)cc1
remaining binding (binding; competition with immobilised ligand; 1 µM): 86%

CC(C)(O)c1cncc(-c2nc3ccc(F)cc3n2C2CC2)c1
remaining binding (cell-free assay; competition with immobilised ligand; 1 µM): 84%

O=C(NCC1CCOCC1)c1n[nH]cc1NC(=O)c1c(F)cccc1F
remaining binding (binding; competition with immobilised ligand; 1 µM): 100%

FC(F)(F)Oc1cccc(-c2cnc3ccc(-c4ccncc4)nn23)c1
remaining binding (cell-free assay; competition with immobilised ligand; 5 µM): 85%

O=C(c1ccc(Nc2nccc(-c3cc4ccccc4s3)n2)cc1)N1CCC(N2CCCC2)CC1
remaining binding (binding; competition with immobilised ligand; 1 µM): 58%

CO[C@@H](C)c1c(Nc2ccc([C@H](N(C)C(=O)C3CCS(=O)(=O)CC3)C(F)(F)F)cc2)cnc2cc(Cl)nn12
remaining binding (cell-free assay; competition with immobilised ligand; 1 µM): 73%

CNC(=O)[C@@H]1CC[C@@H](n2c(-c3ccc4cnccc4c3)nc3ccc(C(=O)NCc4cccc(C(N)=O)c4)cc32)C1
remaining binding (binding; competition with immobilised ligand; 1 µM): 96%

Cc1cnn2ncc(-c3ccnc(N(C)C)n3)c2c1
remaining binding (binding; 1 µM): 86%

c1cncc(-c2cccc(Nc3nccc(NC4CCCCC4)n3)c2)c1
remaining binding (binding; competition with immobilised ligand; 10 µM): 100%

CN(C)c1nccc(-c2cnc3ncccn23)n1
remaining binding (binding; 1 µM): 100%

C[C@@H](c1ccc(-n2cnc3c(N)ncnc32)cc1)N1CCc2nn(C)c(Cc3ccccc3)c2C1=O
remaining binding (binding; competition with immobilised ligand; 0.1 µM): 95%

Cc1noc([C@H]2C[C@@H](c3ccc(C(F)(F)F)cc3)CN(C(=O)N3CCS(=O)(=O)C3)C2)n1
remaining binding (binding; competition with immobilised ligand; 1 µM): 81%

COc1cnc(Nc2cccc(S(N)(=O)=O)c2)nc1N1CCN(c2ccccc2)C(=O)C1
remaining binding (binding; competition with immobilised ligand; 1 µM): 99%

CCCCN(CCCC)C(=O)CN1C[C@H](c2cc(OC)c3c(c2)OCO3)[C@@H](C(=O)O)[C@@H]1CC(C)(C)CCC
remaining binding (cell-free assay; competition with immobilised ligand; 1 µM): 100%

N[C@H]1CCN(c2nccc(-c3cnn4ncccc34)n2)C1
remaining binding (binding; 1 µM): 100%

CNCc1ccccc1-c1csc([C@H](C)Nc2nc(C)nc3cc(OC)c(OC)cc23)c1
remaining binding (cell-free assay; competition with immobilised ligand; 1 µM): 97%

C[C@H]1CCN(c2nccc(-c3cnn4ncccc34)n2)C1
remaining binding (binding; 1 µM): 85%

CS(=O)(=O)NCC[C@H](NC(=O)c1cncc2c1cnn2-c1ccc(F)cc1)c1ccnc(S(C)(=O)=O)c1
remaining binding (binding; competition with immobilised ligand; 1 µM): 99%

O=C(NCCCN1CCOCC1)c1ccc(Nc2nccc(-c3cc4ccccc4s3)n2)cc1
remaining binding (binding; competition with immobilised ligand; 1 µM): 89%
